Laboratory results from ChEMBL document CHEMBL4177757, “Tight-Binding Inhibition of Human Monoamine Oxidase B by Chromone Analogs: A Kinetic, Crystallographic, and Biological Analysis” (J Med Chem, 2018).

Experiments:
[1] = molecular target: T1, Amine oxidase [flavin-containing] B (Homo sapiens, UniProt P27338); assay: Tight-binding competitive inhibition of recombinant human MAO-B expressed in Pichia pastoris using benzylamine as substrate by fluorimetric horseradish peroxidase-Amplex Red-coupled assay
T1 sequence (P27338 whole entry): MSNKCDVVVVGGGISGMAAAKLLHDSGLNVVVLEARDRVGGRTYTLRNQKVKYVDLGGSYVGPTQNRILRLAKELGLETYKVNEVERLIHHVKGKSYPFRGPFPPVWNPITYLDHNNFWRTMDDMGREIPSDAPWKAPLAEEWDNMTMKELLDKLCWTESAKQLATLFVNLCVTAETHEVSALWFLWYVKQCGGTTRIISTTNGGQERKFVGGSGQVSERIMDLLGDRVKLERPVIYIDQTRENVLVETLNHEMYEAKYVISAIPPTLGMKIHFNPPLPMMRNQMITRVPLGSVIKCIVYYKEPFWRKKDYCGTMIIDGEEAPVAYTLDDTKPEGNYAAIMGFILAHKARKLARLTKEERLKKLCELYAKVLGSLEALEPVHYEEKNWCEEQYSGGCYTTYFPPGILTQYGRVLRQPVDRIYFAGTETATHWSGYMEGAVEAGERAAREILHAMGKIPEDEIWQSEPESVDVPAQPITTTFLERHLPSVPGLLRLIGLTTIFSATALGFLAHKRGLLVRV

[2] = molecular target: T2, Amine oxidase [flavin-containing] A (Homo sapiens, UniProt P21397); assay: Inhibition of recombinant human MAO-A expressed in Pichia pastoris up to 100 uM using kynuramine as substrate by fluorimetric horseradish peroxidase-Amplex Red-coupled assay
T2 sequence (P21397 whole entry): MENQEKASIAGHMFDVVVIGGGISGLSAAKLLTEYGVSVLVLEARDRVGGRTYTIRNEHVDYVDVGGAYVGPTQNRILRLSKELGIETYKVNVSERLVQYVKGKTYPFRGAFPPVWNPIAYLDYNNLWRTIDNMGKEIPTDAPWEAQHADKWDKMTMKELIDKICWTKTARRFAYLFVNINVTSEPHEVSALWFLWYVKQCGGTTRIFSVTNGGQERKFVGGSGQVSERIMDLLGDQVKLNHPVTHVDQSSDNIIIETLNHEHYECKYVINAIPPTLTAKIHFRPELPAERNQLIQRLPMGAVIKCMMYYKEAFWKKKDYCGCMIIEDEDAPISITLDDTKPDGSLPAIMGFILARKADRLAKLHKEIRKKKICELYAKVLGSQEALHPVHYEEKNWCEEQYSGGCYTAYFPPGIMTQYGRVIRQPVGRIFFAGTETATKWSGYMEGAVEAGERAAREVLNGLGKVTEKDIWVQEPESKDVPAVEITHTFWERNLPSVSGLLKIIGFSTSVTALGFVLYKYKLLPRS

[3] = molecular target: T1, Amine oxidase [flavin-containing] B; assay: Non-competitive inhibition of recombinant human MAO-B expressed in Pichia pastoris using benzylamine as substrate by fluorimetric horseradish peroxidase-Amplex Red-coupled assay
Procedure, shortened: (§1)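 Purified Pichia-expressed human MAO-B, benzylamine substrate, H2O2 detected by HRP-Amplex Red coupling. Initial rates were measured at varying substrate and inhibitor levels. Inhibition mode came from global fits to competitive, mixed, non-competitive and uncompetitive Michaelis-Menten forms, chosen by r², plus double-reciprocal plots ([…] vs 1/[S]).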

[4] = molecular target: T1, Amine oxidase [flavin-containing] B; assay: Mixed-type inhibition of recombinant human MAO-B expressed in Pichia pastoris using benzylamine as substrate by fluorimetric horseradish peroxidase-Amplex Red-coupled assay; procedure, shortened: as §1

Structure (SMILES)	Ki [1] [nM]	inhibition (INH) [2]	inhibition (INH) [3]	inhibition (INH) [4]
O=c1c(CNc2cccc(Cl)c2)coc2ccccc12	2930	Not Active	–	–
O=C(Nc1cccc(F)c1)c1coc2ccccc2c1=O	31	Not Active	Active	Active
